Data from PMC4443790 (Neuron, 2015).
Entries after “also recorded” stand apart in the source; their conditions may differ.

Columns and labels:
rats [1] = assay: Amphetamine-induced hyperlocomotion; assay type: in vivo, rat
[2] = target: mGlu5 in rat cortical astrocytes (Rattus norvegicus, UniProt P31424); assay: Glutamate-induced calcium mobilization in cultured rat cortical astrocytes; assay type: cell-based
[3] = tested on: hippocampal Schaffer collateral-CA1 (SC-CA1) synapse; assay: DHPG-induced LTD, fEPSP recordings at hippocampal SC-CA1 synapse; set-up: species or system rat; details: for fEPSP slope, % of baseline: measured 55 min after washout
[4] = tested on: NMDAR currents in hippocampal CA1 pyramidal cells; assay: Whole-cell recordings of NMDA-evoked currents/responses in CA1 pyramidal cells; set-up: species or system rat; details: for effect on NMDA-evoked currents when added alone / effect on NMDAR currents in the presence of 3 μM DHPG: 5PAM523 20 μM, VU0409551 10 μM
rats [5] = assay: Behavioral convulsions, modified Racine scale; assay type: in vivo; details: rat
rats [6] = assay: Fluoro-Jade C staining of rat brain; assay type: in vivo
[7] = tested on: hippocampal SC-CA1 synapse; assay: Theta burst stimulation-induced LTP at the SC-CA1 synapse; set-up: species or system rat; details: 1 μM VU0092273 for 20 min then threshold TBS, 35 min after stimulation
How it was run: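 Threshold LTP was induced with one theta-burst train: nine bursts of four pulses at 100 Hz, 230 ms interburst interval. fEPSP slope was quantified 35 min after TBS.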

male Lister-hooded rats = assay: Delayed non-matching to position; assay type: in vivo; details: Lister-hooded rat, 10-60 mg/kg
How it was run: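 Male Lister-hooded rats (350-450 g), trained to stable accurate performance, received vehicle or test compound (10-60 mg/kg) 60 min before testing. Delays were 1, 10, 20 and 30 sec, with 15 trials each (60 total) and a 45 min maximum per session. Read-outs were proportion of correct responses per delay and trials initiated.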

[8] = Rat pharmacokinetics, single intravenous administration; assay type: in vivo; details: i.v., 2.5 mg/kg
mGlu1,2,3,4,6,7,8 = assay: mGlu subtype selectivity screening; assay type: cell-based, rat; details: 10 μM; shift of agonist concentration response curve
How it was run: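 Selectivity across mGlu subtypes: mGlu1 was tested by calcium flux in HEK293 cells stably expressing rat mGlu1. mGlu2, 3, 4, 6, 7 and 8 were each tested by thallium flux through GIRK channels in HEK-293-GIRK cells expressing that subtype.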

rat mGlu5 [9] = target: T1, rat mGlu5 (Rattus norvegicus, UniProt P31424); assay: Intracellular Ca2+ mobilization in HEK293A cells stably expressing rat mGlu5; assay type: cell-based; details: calcium mobilization
T1 sequence (P31424 21-1203): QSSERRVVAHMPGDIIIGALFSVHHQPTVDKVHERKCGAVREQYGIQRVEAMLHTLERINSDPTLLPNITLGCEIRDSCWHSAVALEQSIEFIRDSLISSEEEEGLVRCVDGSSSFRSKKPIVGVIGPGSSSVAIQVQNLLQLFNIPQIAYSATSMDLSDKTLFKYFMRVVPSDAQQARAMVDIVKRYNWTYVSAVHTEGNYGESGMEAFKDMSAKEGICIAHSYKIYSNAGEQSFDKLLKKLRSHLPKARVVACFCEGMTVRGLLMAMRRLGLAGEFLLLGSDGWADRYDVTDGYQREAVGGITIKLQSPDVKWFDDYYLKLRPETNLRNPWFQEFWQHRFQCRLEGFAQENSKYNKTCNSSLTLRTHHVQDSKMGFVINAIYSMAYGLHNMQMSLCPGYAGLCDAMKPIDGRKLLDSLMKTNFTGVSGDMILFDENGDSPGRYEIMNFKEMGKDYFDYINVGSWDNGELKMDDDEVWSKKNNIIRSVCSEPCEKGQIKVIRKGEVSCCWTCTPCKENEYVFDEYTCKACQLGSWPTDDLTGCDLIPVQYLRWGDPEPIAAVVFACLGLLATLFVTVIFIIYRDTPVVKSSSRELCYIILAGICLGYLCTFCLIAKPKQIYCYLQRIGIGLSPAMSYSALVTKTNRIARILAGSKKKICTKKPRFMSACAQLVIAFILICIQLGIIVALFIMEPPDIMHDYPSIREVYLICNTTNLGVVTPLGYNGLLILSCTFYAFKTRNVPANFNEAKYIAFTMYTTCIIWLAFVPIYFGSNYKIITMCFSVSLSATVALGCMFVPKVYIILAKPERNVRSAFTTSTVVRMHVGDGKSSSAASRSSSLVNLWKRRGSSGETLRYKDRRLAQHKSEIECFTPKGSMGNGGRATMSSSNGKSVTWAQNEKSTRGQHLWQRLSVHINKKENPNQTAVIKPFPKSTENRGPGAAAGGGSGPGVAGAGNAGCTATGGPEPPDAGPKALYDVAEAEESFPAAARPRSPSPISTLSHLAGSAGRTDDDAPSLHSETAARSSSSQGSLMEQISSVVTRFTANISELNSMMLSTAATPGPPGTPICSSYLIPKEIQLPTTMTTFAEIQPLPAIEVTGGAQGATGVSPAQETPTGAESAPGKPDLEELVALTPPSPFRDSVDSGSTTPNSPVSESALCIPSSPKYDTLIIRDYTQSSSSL
How it was run: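 Stably transfected HEK293A cells expressing rat mGlu5. Test compound added first (30 μM in representative traces), then EC20 and EC80 concentrations of glutamate added in sequence; intracellular calcium mobilization traces recorded.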

rats [10] = assay: MK-801-induced hyperlocomotion; assay type: in vivo; details: rat, p.o.
How it was run: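 Male Sprague Dawley rats in an open-field photobeam chamber received vehicle or test compound (10-100 mg/kg, oral, 20% β-cyclodextrin, 3 ml/kg) at t = 30, then MK-801 (0.2 mg/kg s.c. in saline) at t = 60 min. Activity was recorded 60 min more as beam breaks per 5-min bin. AUC from 60 to 120 min gave total ambulations; percent reversal was normalised to vehicle + MK-801; n = 10-12.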

[11] = Rat pharmacokinetics, single oral administration; assay type: in vivo; details: p.o., 3 mg/kg
[12] = Brain distribution in vivo after oral administration; details: rat, 1.5 hr after single p.o. 3, 10, 30, 100 mg/kg
[13] = tested on: NMDAR-fEPSP at SC-CA1 synapse; assay: NMDAR-mediated fEPSPs at the SC-CA1 synapse; set-up: species or system rat
[14] = Satellite PK for Fluoro-Jade studies, repeat oral dosing; assay type: in vivo; details: rat, 120 mg/kg p.o. once-daily for 4 days, 75% PEG 400 in water
How it was run: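 Non-fasted male Sprague Dawley rats received 120 mg/kg orally once daily for 4 days in aqueous PEG 400 vehicle. Serial blood samples were taken at 3, 7 and 24 hr post-dose on day 1 and day 4. Plasma concentrations were quantified by LC-MS/MS.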

[15] = tested on: EPSCNMDA/EPSCAMPA at SC-CA1 synapses; details: 10 μM
[16] = Biotransformation in rat hepatocytes; assay type: in vitro ADME; details: multiple oxidative pathways
α2A adrenergic receptors = target: T2, α2A adrenergic receptors (Homo sapiens, UniProt P08913); assay: Radioligand competition binding assay; details: read-out: IC50 at α2A adrenergic receptors
T2 sequence (P08913 1-465): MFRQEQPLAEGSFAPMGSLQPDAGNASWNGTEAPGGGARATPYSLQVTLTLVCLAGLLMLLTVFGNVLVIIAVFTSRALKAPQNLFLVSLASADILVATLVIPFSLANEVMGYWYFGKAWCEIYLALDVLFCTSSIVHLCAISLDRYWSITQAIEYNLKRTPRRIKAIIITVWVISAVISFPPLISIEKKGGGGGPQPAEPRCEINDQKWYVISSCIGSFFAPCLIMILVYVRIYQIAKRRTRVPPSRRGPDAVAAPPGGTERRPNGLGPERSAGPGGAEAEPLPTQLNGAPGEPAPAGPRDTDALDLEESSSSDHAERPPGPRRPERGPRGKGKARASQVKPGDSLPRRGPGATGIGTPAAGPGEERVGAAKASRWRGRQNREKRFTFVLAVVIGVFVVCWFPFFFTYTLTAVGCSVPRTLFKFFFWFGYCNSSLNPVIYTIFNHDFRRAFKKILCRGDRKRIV

rats [17] = assay: Sleep-wake electroencephalography; assay type: in vivo; details: rat, p.o., 10 mg/kg
[18] = In vitro fraction unbound in rat plasma; assay type: in vitro ADME
rats [19] = assay: Contextual fear conditioning; assay type: in vivo; details: rat, 0.3 - 10 mg/kg, 30 min pretreatment prior to conditioning
How it was run: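 Male Sprague Dawley rats (275-300 g) were dosed orally in 20% β-cyclodextrin (3 ml/kg) 30 min before conditioning. In a chamber scented with 10% vanilla extract, they had 2 min habituation, then one 1 s, 0.5 mA shock-context pairing, and returned home after 45 sec. 24 hr later, freezing was scored blind over 2 min 45 sec in the same context without shock or drug.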

rats [20] = assay: Amphetamine-induced disruption of prepulse inhibition; assay type: in vivo; details: rat, 56.6 and 100 mg/kg, 30 min pretreatment
rats [21] = assay: Novel object recognition; assay type: in vivo; details: rat, 1-10 mg/kg, 30 min prior to exposure; significant at 3 and 10 mg/kg
[22] = tested on: 66 other receptors and ion channels; assay: Radioligand competition binding panel; details: 10 μM
rat mGlu5 [23] = target: T1, rat mGlu5; assay: mGlu5-mediated ERK1/2 phosphorylation; assay type: cell-based
How it was run: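 HEK293A cells stably expressing rat mGlu5 were used. Phosphorylated ERK1/2 was measured with an ALPHAScreen-based ERK Surefire assay, both with glutamate added and without added glutamate.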

[24] = In vitro fraction unbound in rat brain; assay type: in vitro ADME
[25] = rat, 3-100 mg/kg, 30 min pretreatment, amphetamine 1 mg/kg s.c.
[26] = operational model of allosterism, pERK1/2

Chain of mGlu5 in rat cortical astrocytes (P31424 21-1203): as the sequence (P31424 21-1203) above

Cc1nc(C#Cc2cccnc2)cs1 [MTEP, reference compound]
effect on reversal of AHL by VU0409551 (rats [1]; data not shown): blocked

Cc1cccc(C#Cc2ccccc2)n1 [MPEP, 2-methyl-6-(phenylethynyl)-pyridine, reference compound]
effect on VU0409551 potentiation of glutamate-induced calcium mobilization ([2]; MPEP 10 μM): blocked

N[C@H](C(=O)O)c1cc(O)cc(O)c1 [DHPG, reference compound]
fEPSP slope, % of baseline ([3]; 25 μM DHPG for 10 min): 78.9% ± 5.7% | fEPSP slope, % of baseline ([3]; 75 μM DHPG for 10 min): 54.9% ± 5.3% | effect of DHPG on inward currents evoked by NMDA ([4]; voltage clamp, DHPG at different concentrations): concentration-dependent increase in inward currents

C[C@@H]1CC[C@H](c2noc(-c3ccc(F)cn3)n2)CN1C(=O)c1ccc(F)cc1 [5PAM523, reference compound]
behavioral convulsions (Racine scale) (rats [5]; 5PAM523 56.6 mg/kg): induced behavioral convulsions | effect on NMDA-evoked currents when added alone ([4]; voltage clamp): had no effect | effect on NMDAR currents in the presence of 3 μM DHPG ([4]; voltage clamp): potentiated

C[C@@H](NC(=O)c1ccc(C#Cc2cccc(F)c2)cn1)C(C)(C)O [VU0424465, reference compound]
FJC-positive neurons in the auditory cortex and adjacent cortical regions (rats [6]; rat, single dose 3 mg/kg i.p., 24 hr after dose): induced cell death | behavioral convulsions (Racine scale) (rats [5]; VU0424465 3 mg/kg): induced behavioral convulsions

O=C(c1ccc(C#Cc2ccccc2)cc1)N1CCC(O)CC1 [VU0092273]
effect on fEPSP slope in response to threshold TBS [7]: significant potentiation

O=C(c1ccc(F)cc1)N1CCc2nc(COc3ccccc3)oc2C1 [VU0409551]
total number of trials initiated (male Lister-hooded rats; 60 min pretreatment): no change | proportion of correct responses at a 10 and 20 sec delay (male Lister-hooded rats; 60 min pretreatment (60 mg/kg)): increased | clearance from plasma (CLp) [8]: 33 mL/min/kg | half-life (t1/2) [8]: 3.9 h | volume of distribution at steady-state (Vss) [8]: 9.6 L/kg | effect at the other mGlu receptor subtypes (mGlu1,2,3,4,6,7,8): no effect; also recorded: did not shift the agonist concentration response curve | intrinsic agonist activity ([2]; cultured rat cortical astrocytes): no intrinsic agonist activity | maximum glutamate response ([2]; rat cortical astrocytes): 79.5% | intrinsic agonist activity (rat mGlu5 [9]): did not possess intrinsic agonist activity | minimal effective dose (MED), reversal of MK-801-induced hyperlocomotion (rats [10]; 10-100 mg/kg, 30 min pretreatment, MK-801 0.2 mg/kg s.c.): 10 mg/kg | maximum reversal of MK-801-induced hyperlocomotion (rats [10]; highest dose 100 mg/kg): 49.7% | area-under-the-curve from 0-last (AUC0-last) [11]: 2.9 µM·h | oral bioavailability (%F) [11]: 63% | FJC staining (rats [6]; 360 mg/kg, once daily for 1 month, unpublished findings): can induce FJC staining | FJC staining (rats [6]; rat, 120 mg/kg p.o. daily for four consecutive days, 24 hr after last dose): did not induce | brain to plasma Kp [12]: 2.3 | unbound brain to plasma Kp (Kp,uu) [12]: 1.3 | effect on NMDAR-fEPSP slope [13]: had no effect | AUC0-last day 1 [14]: 96 µM·h | AUC0-last day 4 [14]: 95 µM·h | effect on EPSCNMDA/EPSCAMPA ratio when applied alone [15]: had no effects | behavioral convulsions (rats [5]; repeated once-daily 450 mg/kg over 14 days, data not shown): did not induce behavioral convulsions | turnover in rat hepatocytes [16]: moderate turnover | IC50 (α2A adrenergic receptors): 8.9 µM | duration of decreased time asleep post-administration (rats [17]): 2 h | fraction unbound in rat plasma (fup) [18]: 0.07 | acquisition of fear memory assessed 24 hr later (rats [19]): significantly enhanced | maximum reversal of amphetamine-induced hyperlocomotion (rats [1]; rat, 3-100 mg/kg): 78.1% | ED50, reversal of amphetamine-induced hyperlocomotion (rats [1]; [25]): 5.9 mg/kg | MED, reversal of amphetamine-induced hyperlocomotion (rats [1]; [25]): 3 mg/kg | EC50 (rats [1]; read-out: in vivo EC50 for reversal of AHL, terminal (1.5 hr) unbound brain concentration, individual animal concentration-efficacy data from all dose groups): 0.097 µM | Emax for reversal of AHL (rats [1]; unbound brain concentration-efficacy analysis): 82% | amphetamine-induced disruptions in PPI (rats [20]): reversed | fEPSP slope, % of baseline ([3]; 10 μM VU0409551 plus 25 μM DHPG): 43.7% ± 4.6% | effect on fEPSP slope when applied alone ([3]; VU0409551 alone, transient, returned to baseline within 10 min of washout): slight depression in the fEPSP slope | recognition memory in the novel object recognition task (rats [21]): dose-dependent increase | effect on 3 μM DHPG-induced depolarization or increase in NMDAR response ([4]; current clamp): did not potentiate | effect on NMDA-evoked responses when applied alone ([4]; current clamp): had no effect | effect on NMDA-evoked currents when added alone ([4]; voltage clamp): had no effect | effect on NMDAR currents in the presence of 3 μM DHPG ([4]; voltage clamp): had no effect | activity at 66 other receptors and ion channels [22]: no activity | pERK1/2 agonist activity (rat mGlu5 [23]; absence of added glutamate): increased pERK1/2 in the absence of added glutamate; also recorded: robust agonist activity | glutamate-induced phosphorylation of ERK1/2 (rat mGlu5 [23]; mGlu5-expressing cells): potentiated | agonist efficacy τB (rat mGlu5 [23]; [26]): 1.04 | cooperativity β with glutamate (rat mGlu5 [23]; [26]): 1.43 | brain to plasma partition coefficient (Kp) at unrestricted equilibrium ([fup]/[fubr]) ([24]; from in vitro fup and fubr): 1.8 | fraction unbound in rat brain (fubr) ([24]; in vitro): 0.04
